# Results published in ChEMBL document CHEMBL4513216, “Probing the Open Global Health Chemical Diversity Library for Multistage-Active Starting Points for Next-Generation Antimalarials” (ACS Infect Dis, 2020).
# Assay: Toxicity liver stage against HepG2, at 10uM
# Assay type: cell-based
# Parameters: test concentration 10 uM, cell line HepG2-A16-CD81EGFP
# Settings: human, HepG2-A16-CD81EGFP cells; read-out: INHIBITION
# Method in brief: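 Uninfected HepG2-A16-CD81EGFP cells, 3 × 10^3 per well, 1536-well, plated on prespotted compound at 10 μM final, parasite-free screening media added to match infected plates; puromycin 10 μM positive, DMSO 0.5% negative; run in parallel with 48 h PbLuc assay at 37 °C, 5% CO2; viability by CellTiter-Glo luminescence, normalized to controls.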
row,Compound,cytotoxicity at 10 µM [%]
1,CCOc1cccc(C(=O)Nc2ccncc2)c1,8.59
2,CN1CCOC[C@H]1c1nc(C(C)(C)C)c[nH]1,5.08
3,COc1ccccc1C(=O)NC[C@H]1COCc2nc3c(C)cccc3n21,0.331
4,Cc1ccc(NC(=O)Nc2c[nH]c(=O)[nH]c2=O)c(C)c1,18.2
5,COC(=O)[C@H](C)NC(=O)Cn1ccc2ccc(F)cc21,-0.112
6,O=c1c(NCc2ccncc2)c(NCC(O)CN2CCOCC2)c1=O (stereo unspecified),-44
7,CC(C)n1ccc2c(C(=O)NC3CN4CCC3CC4)cccc21 (stereo unspecified),-54.2
8,CC(O)(CCc1ccccc1)CNC(=O)c1ccsc1 (stereo unspecified),-1.18
9,CNC(=O)Cc1csc(NC(=O)C2CSCCC(=O)N2)n1 (stereo unspecified),-4.94
10,O=C(c1ccco1)N1CC(S(=O)(=O)c2ccc(Cl)cc2)C1,-2.02
11,O=C(Nc1ccccc1)C1CCCN(c2cc(-n3cncn3)ncn2)C1 (stereo unspecified),-2.1
12,CCN1C[C@H]2CCN(C(=O)Nc3ccccc3C)CC[C@H]2S1(=O)=O,1.08
13,CCC(CC)NC(=O)c1ccc2nnc(C3CCN(C(C)=O)C3)n2c1 (stereo unspecified),-2.19
14,CC(C)CN1CCNC(=O)C12CCN(C(=O)c1ccccn1)CC2,5.25
15,O=C(c1c2c(NCC3CC3)ncnc2n2ccccc12)N1CCOCC1,9.82
16,Cc1csc([C@@H]2C[C@@H]3CCN(C(=O)c4cccn4C)C[C@H]3O2)n1,4.12
17,O=C(O)c1nnn(-c2ccccc2F)c1-c1ccncc1,10.2
18,CCC(=O)N1CCN(c2ncnc3c(C)nn(C)c23)CC1,-1.43
19,COc1ccc(NS(=O)(=O)c2cnc(NC(C)=O)s2)cc1,10.9
20,CCn1nc(C)c(NC(=O)CCn2ncc3cc(C)ccc32)c1C,10.8
21,Cc1cc(-c2cnc(N3CCSCC3)nc2C(C)C)on1,16.8
22,CC(=O)Nc1ccc(CN2CCCC(c3cc4ncccc4[nH]3)C2)cc1 (stereo unspecified),0.99
23,Cc1cc(-c2nccs2)nc(C2CCN(Cc3cccs3)CC2)n1,6.81

row,Compound,cytotoxicity at 10 µM [%]
1,CCn1nc(C)c(CN(Cc2ccccn2)Cc2ccccc2Cl)c1C,5.17
2,CCOc1c(Br)cc(CNC(C)c2nnc3n2CCC3)cc1OC (stereo unspecified),-40.9
3,COc1ccc(C(NC(=O)NCc2nnc3n2CCC3)C2CC2)cc1 (stereo unspecified),11.7
4,O=S(=O)(NCCCn1cncn1)c1ccc2c(c1)CCCC2,4.16
5,CN(Cc1cc(Br)cn1C)C(=O)Cc1cccc(O)c1,-4.99
6,CCN(CC1COc2ccccc2O1)C(=O)C1=NN(C)C(=O)CC1 (stereo unspecified),-39.6
7,CSCC(C)N(C)S(=O)(=O)c1ccc(Cl)cc1C#N (stereo unspecified),-41.5
8,Cc1ccccc1CCCN(Cc1ccccn1)S(C)(=O)=O,9.53
9,CC(=O)N(C)Cc1ccccc1NCc1c(C)cccc1C,-4.54
10,O=C(C1SCCc2ccccc21)N1CCC(O)CC1 (stereo unspecified),0.0013
11,O=C(NCCCSc1ccc(F)cc1)C1CCc2cn[nH]c2C1 (stereo unspecified),-3.65
12,NC(=O)NC(=O)C(c1ccccc1)N1CCN(Cc2ccc(Cl)s2)CC1 (stereo unspecified),-6.7
13,CN(Cc1ccccc1F)C(C(N)=O)c1ccccc1 (stereo unspecified),-2.09
14,O=C(Cn1cccn1)Nc1ccc(N2CCCCC2)cc1,0.955
15,Cc1cc(C)n(-c2ccc(N3CCC(O)CC3)nc2)n1,-5.08
16,O=C(NCc1cccc(-n2cncn2)c1)NCC(C1CC1)C1CC1,6.03
17,CCC(CC)C(O)CNC(=O)Nc1cccc(-c2nccn2C)c1 (stereo unspecified),-1.39
18,CC(C)OCCOCc1cccc(NC(=O)NCc2cnn(C)c2)c1,-1.11
19,CCS(=O)(=O)N1CCc2c(cccc2NC(=O)NCCO)C1,-7.47
20,CC(C)Cc1cc(C(=O)NC(C)C)[nH]n1,5.67
21,O=C(NS(=O)(=O)Cc1ccc(F)cc1)C1CCOc2ccccc21 (stereo unspecified),-3.22
22,CCN(CC)Cc1ccc(C(=O)NC2CCc3cc(Cl)ccc32)o1 (stereo unspecified),-3.81
23,Cc1cccc(N(CCC(N)=O)C(=O)c2ccnc(C)n2)c1,-8.47

row,Compound,cytotoxicity at 10 µM [%]
1,COCCN(CCOC)C(=O)NC1CCCCC1,-0.655
2,CNC(=O)NC(C)c1c(F)cccc1Cl (stereo unspecified),-6.2
3,CCC1c2ccccc2CCN1CCCS(C)(=O)=O (stereo unspecified),1.75
4,Cc1noc(C)c1CN(C)Cn1c(=O)oc2ccccc21,-5.07
5,CCn1nc2c(cc1=O)CN(CC(=O)N(C)c1nccs1)CC2,-4.58
6,O=C(NC(C(=O)Nc1cc[nH]n1)c1ccccc1)C1CCC1 (stereo unspecified),-17.5
7,CCN1CCc2c(cccc2NC(=O)N(C)C2CCSC2)C1 (stereo unspecified),-49.1
8,CC(O)CNc1ccc(C#N)cc1C(F)(F)F (stereo unspecified),-42.7
9,CCc1ccc(C(C)NC(=O)c2ccc(CS(C)(=O)=O)o2)cc1 (stereo unspecified),-3.07
10,COC(=O)CCN1CCC(NC(=O)OC(C)(C)C)CC1,14.7
11,CC(=O)N1CCC2(C1)c1ccccc1S(=O)(=O)N2C (stereo unspecified),6.57
12,O=C(c1ccco1)N1Cc2cnn(CC3CC3)c2C(COCC2CC2)C1 (stereo unspecified),4.04
13,CCS(=O)(=O)NCC1Cn2nnc(-c3cccc(C)c3)c2CO1 (stereo unspecified),-120
14,Cc1ccc(CN2CCn3c(CNS(C)(=O)=O)nnc3C2)s1,-67.7
15,Cc1ccc(C(=O)N2CC[C@@]3(C[C@@H](NS(C)(=O)=O)CCO3)C2)s1,-73.9
16,CC(C)CN1Cc2c(C(=O)NC3CC3)ncn2-c2ccccc2S1(=O)=O,-77.6
17,Cc1cccc(CN2CCn3c(C(=O)N(C)C)cnc3C2)c1,-69.5
18,Fc1cnc(NCC2Cn3nnc(-c4ccccc4)c3CO2)nc1 (stereo unspecified),-64.7
19,CN1C(=O)CC(C(=O)O)C12CCN(Cc1cc(Cl)ccc1F)CC2 (stereo unspecified),5.64
20,Cc1ccc(C)c(N2CCN(CC3(O)CCNC3)CC2)c1 (stereo unspecified),-5.83
21,Cn1cc(C2=CCN(CCCC(=O)Nc3ccc(C#N)cc3)CC2)cn1,-6.84
22,CC(C)c1cc(C(=O)N2CCOC3(CCCC3)C2)no1,-6.2
23,Cc1nn(CCO)cc1CN1CCC(N2CCC(O)CC2)CC1,-0.931

row,Compound,cytotoxicity at 10 µM [%]
1,CNc1cc(C(=O)NCCC2=CSC3=NCCCN23)ccn1,8.71
2,CCC(Nc1nc(C2CCCC2)nc2c1cnn2C)c1ccncc1 (stereo unspecified),-39.6
3,Cc1cccnc1NCCNC(=O)C1CCN(C(=O)N(C)C)CC1,1.99
4,CN(C)C(C(=O)N1Cc2ccccc2C1)c1ccccc1F (stereo unspecified),-1.91
5,CC(c1ccon1)N(C)S(=O)(=O)NCc1ccccc1 (stereo unspecified),-0.174
6,Cc1ccc(CN2CCN(C3CCCC3)CC2CCO)o1 (stereo unspecified),-6.05
7,CC(=O)c1ccc(NCc2cc3n(n2)CCCN(S(C)(=O)=O)C3)nc1,1.02
8,CC(C)N1CCCC(C(=O)N(C)CCCc2cnn(C)c2)C1 (stereo unspecified),-8.03
9,CC(C)c1cc(C(=O)N2CCN(c3ccc(F)c(Cl)c3)CC2)n(C)n1,19.7
10,CC(C)Oc1ccccc1OCCN1C(=O)CCNC1=O,-6.67
11,CS(=O)(=O)N1CCN(c2ccnc(N3CCCC3)n2)CC1,-1.26
12,COCCOC1CCN(C(C(=O)O)c2c(Cl)cccc2OC)CC1 (stereo unspecified),6.15
13,CC(C)c1nc(CN(C)C(=O)c2cn3ccsc3n2)cs1,8.35
14,CC[C@@]1(O)CCN(CCCOc2ccc(C(N)=O)cc2)C[C@H]1O,-5.03
15,O=C(NCC1CCS(=O)(=O)C1)N1CCN(c2cnccn2)CC1 (stereo unspecified),-7.21
16,COc1cccc(CNCc2ccnc(N3CCOCC3)c2)c1OC,7.26
17,O=C(Nc1cccc(C2SCCS2)c1)C1CCCN1c1nccs1 (stereo unspecified),-10.1
18,Cc1nnc2n1CCN(CC(=O)N1CCc3ccccc3C1)C2,-9.27
19,Cc1nc(NC(=O)c2ccc(-n3ncc(C#N)c3N)cc2)sc1C,7.13
20,c1cc(CNCC2CNc3ccnn3C2)cc(Cn2cccn2)c1 (stereo unspecified),-19
21,Cn1ccnc1CN1CCCN(C(=O)CC(C2CC2)C2CC2)CC1,-19.8
22,Cc1cc(NC(=O)NCc2cccnc2OC2CCCC2)n(C)n1,-1.07
23,CCNC(=O)C(C)NC(=O)c1cnc(-c2ccc(C)cc2C)s1 (stereo unspecified),-18.7

row,Compound,cytotoxicity at 10 µM [%]
1,CC(C)C(NC(=O)NCCNc1ccccn1)c1cccs1 (stereo unspecified),-8.13
2,CCN1CCN(C(=O)c2nc(C)n(-c3ccccc3Cl)n2)CC1,-2.87
3,Cc1cc(C)cc(OCCC(=O)N2CCOCC2c2ncon2)c1 (stereo unspecified),-8.72
4,Cc1oc(C)c(C(=O)NCc2cccnc2N(C)C)c1C,-0.292
5,Cc1nc(C2CCCN2CC(=O)NCCOc2ccccc2)no1 (stereo unspecified),-6.54
6,O=C1CCC(C(=O)NCc2nncn2-c2ccccc2)CN1 (stereo unspecified),-12.7
7,CCC(CO)NCc1ccc(-c2ccccc2)o1 (stereo unspecified),4.42
8,Cc1ncc(CNCC(C)O)c2cc(C(=O)c3ccc(Br)cc3)oc12 (stereo unspecified),1.39
9,CC(C)CCN1CCc2[nH]nc(C(=O)N3CC=CC3)c2C1,-121
10,CN1CCOCC2(CCCN(C(=O)c3ccc(-n4cccc4)cc3)C2)C1 (stereo unspecified),-98
11,Cc1ncsc1CN1C[C@@H]2CCCO[C@@H]2[C@H](N(C)C(C)C)C1,1.81
12,CN(C)C1CCC2(CCN(Cc3cccnc3)CC2)c2ccccc21 (stereo unspecified),3.15
13,Cc1cc(C)cc(CN2CCC3(CC2)CC(Nc2ncccn2)CO3)c1 (stereo unspecified),5.39
14,O=C(c1ccc2[nH]ccc2c1)N1Cc2nc(CN3CCCCC3)oc2C1,9.58
15,CN(Cc1cccnc1)[C@@H]1CN(C(=O)c2ccno2)[C@@H]2CCCO[C@H]12,-118
16,Fc1cccc(-c2nnn3c2COC(CNCc2nccs2)C3)c1 (stereo unspecified),-102
17,COCCOCC1(CNC(=O)c2ccc(OC)cc2)C[C@@H](O)[C@@H](O)C1 (stereo partly specified),0.0221
18,O=C(c1ccccn1)N1C[C@H]2CC[C@@H](C1)N(C(=O)CCN1CCCC1)C2,3.92
19,CN(C)c1cccc(C(=O)N2C[C@@H]3CC[C@H]2CN(C(=O)C2CCC2)C3)c1,-0.69
